In ChEMBL document CHEMBL4364301 (Eur J Med Chem, 2019):

How the values were obtained:
DU-145 = assay: Antiproliferative activity against human DU145 cells assessed as reduction in cell growth incubated for 96 hrs by propidium iodide based 2D monolayer assay; assay type: functional; conditions: DU-145, 96 h
Method in brief: (§1)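 After 24 h recovery, compound in medium or medium alone (control wells) was added at 10 half-log concentrations from 0.0032 to 100 µM, in triplicate, with at most 0.3% DMSO. After 96 h, wells were PBS-washed, stained with 7 µg/ml PI and 0.1% Triton X-100, and fluorescence read at 530/620 nm. IC50 came from a 4-parameter fit, geometric mean.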

CWR22R = assay: Antiproliferative activity against human 22Rv1 cells assessed as reduction in cell growth incubated for 96 hrs by propidium iodide based 2D monolayer assay; assay type: functional; conditions: 22Rv1, 96 h; method in brief: as §1
LNCaP = assay: Antiproliferative activity against human LNCAP cells assessed as reduction in cell growth incubated for 96 hrs by propidium iodide based 2D monolayer assay; assay type: functional; method in brief: as §1
VCaP = assay: Antiproliferative activity against human VCaP cells assessed as reduction in cell growth incubated for 96 hrs by propidium iodide based 2D monolayer assay; assay type: functional
Method in brief: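 VCaP cells in RPMI 1640 with 10% FCS at 37 °C, 5% CO2, seeded 4,000–20,000 cells/well and left 24 h before dosing. Compounds from DMSO stocks were diluted in half-log steps in medium, 10 concentrations 0.0032–100 μM, triplicate wells, max 0.3% DMSO. After 96 h, cells were washed, stained with 7 μg/ml propidium iodide plus 0.1% Triton X-100 for 1–2 h at room temperature, and fluorescence read at ex 530/em 620 nm.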

Androgen receptor = target: T1, Androgen receptor (Rattus norvegicus, UniProt P15207); assay: Antagonist activity at GAL4-DBD fused rat androgen receptor expressed in UAS-bla 293 cells assessed as reduction in R1881-induced activation incubated for 16 hrs followed by fluorescence substrate addition and measured after 2 hrs by beta lactamase reporter gene assay; assay type: cell-based
T1 sequence (P15207 whole entry): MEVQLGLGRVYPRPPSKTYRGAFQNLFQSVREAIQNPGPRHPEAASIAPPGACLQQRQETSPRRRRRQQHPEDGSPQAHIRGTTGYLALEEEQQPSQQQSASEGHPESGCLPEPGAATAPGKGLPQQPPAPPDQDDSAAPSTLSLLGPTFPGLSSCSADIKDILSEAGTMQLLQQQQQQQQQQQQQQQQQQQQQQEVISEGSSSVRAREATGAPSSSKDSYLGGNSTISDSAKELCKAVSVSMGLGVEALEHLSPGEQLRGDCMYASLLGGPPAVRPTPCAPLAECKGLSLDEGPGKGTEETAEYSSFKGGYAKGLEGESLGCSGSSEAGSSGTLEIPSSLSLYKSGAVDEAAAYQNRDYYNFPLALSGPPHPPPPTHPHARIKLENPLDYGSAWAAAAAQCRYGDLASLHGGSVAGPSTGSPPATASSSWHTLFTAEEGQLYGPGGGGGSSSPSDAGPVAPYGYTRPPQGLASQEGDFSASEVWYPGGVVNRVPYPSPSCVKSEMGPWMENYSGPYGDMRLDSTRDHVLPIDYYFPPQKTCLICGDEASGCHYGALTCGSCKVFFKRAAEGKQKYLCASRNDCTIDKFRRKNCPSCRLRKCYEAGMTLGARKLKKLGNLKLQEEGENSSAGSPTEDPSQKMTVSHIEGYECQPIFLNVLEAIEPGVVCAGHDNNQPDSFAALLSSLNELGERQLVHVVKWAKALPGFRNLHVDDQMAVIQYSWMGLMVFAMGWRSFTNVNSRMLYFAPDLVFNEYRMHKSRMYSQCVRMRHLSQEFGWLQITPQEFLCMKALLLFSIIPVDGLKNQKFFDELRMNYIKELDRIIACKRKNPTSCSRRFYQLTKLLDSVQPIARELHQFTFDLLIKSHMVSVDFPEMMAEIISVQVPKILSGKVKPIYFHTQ

CC(O)(COc1ccc(C#N)cc1)C(=O)Nc1ccc(C#N)c(C(F)(F)F)c1 (racemic)
IC50 (DU-145): 44.6 µM
IC50 (CWR22R): 24.8 µM
IC50 (LNCaP): 20.9 µM
IC50 (VCaP): 24.5 µM
IC50 (Androgen receptor): 0.036 µM
